Laboratory results taken from ChEMBL document CHEMBL1131116, “Design and synthesis of new potent C2-symmetric HIV-1 protease inhibitors. Use of L-mannaric acid as a peptidomimetic scaffold” (J Med Chem, 1998).
pIC50, pKi: −log10 of the molar value. In brackets after ≈: the same amount, converted by molar mass.

What was measured:
[1] = target: T1, Human immunodeficiency virus type 1 protease (Human immunodeficiency virus 1, UniProt Q72874); assay: inhibitory activity against purified HIV-1 protease in a standardized spectrophotometric assay expressed in E. coli; ni= no inhibition
In short: (§1)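 Recombinant HIV-1 protease, cloned and heterologously expressed in E. coli, then purified. Inhibition was measured in a standardized spectrophotometric protease assay and reported as IC50 values.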

[2] = target: T1, Human immunodeficiency virus type 1 protease; assay: Inhibitory activity against purified HIV-1 protease expressed in Escherichia coli in sensitive fluorometric assay
[3] = target: T1, Human immunodeficiency virus type 1 protease; assay: inhibitory activity against purified HIV-1 protease in a standardized spectrophotometric assay expressed in E. coli; ni=no inhibition; in short: as §1
[4] = target: T1, Human immunodeficiency virus type 1 protease; assay: Inhibitory activity against purified HIV-1 protease in a standardized spectrophotometric assay expressed in E. uM; in short: as §1
[5] = target: T1, Human immunodeficiency virus type 1 protease; assay: inhibitory activity against purified HIV-1 protease in a standardized spectrophotometric assay expressed in E. coli; ni = no inhibition; in short: as §1
MT4 = assay: In vitro anti-HIV activity in MT-4 cells by using an HIV cytopathic assay; assay type: functional; conditions: Homo sapiens, read-out: ED50 (the source's name)
In short: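 HIV cytopathic assay in MT-4 cells, with cell protection quantified by the vital dye XTT. ED50 (µg/mL), the 50% inhibitory concentration, was calculated from the percent cytoprotection for each compound.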

[6] = target: T1, Human immunodeficiency virus type 1 protease; assay: inhibitory activity against purified HIV-1 protease in a standardized spectrophotometric assay expressed in Escherichia coli
[7] = target: T1, Human immunodeficiency virus type 1 protease; assay: inhibitory activity against purified HIV-1 protease in a standardized spectrophotometric assay expressed in E. inhibition; in short: as §1

| Compound | pKi [2] | IC50 [3] | other results |
| --- | --- | --- | --- |
| CNC(=O)[C@H](Cc1ccc(O)cc1)NC(=O)[C@H](OCc1ccccc1)[C@H](O)[C@@H](O)[C@@H](OCc1ccccc1)C(=O)N[C@@H](Cc1ccc(O)cc1)C(=O)NC | 5.30 |  | IC50 [1]: Not Active |
| CNC(=O)C(NC(=O)[C@H](OCc1ccccc1)[C@H](O)[C@@H](O)[C@@H](OCc1ccccc1)C(=O)NC(C(=O)NC)c1cccc(F)c1)c1cccc(F)c1 (stereo partly drawn) | 7.09 | Not Active |  |
| Cc1ccc(NC(=O)[C@H](OCc2ccccc2)[C@H](O)[C@@H](O)[C@@H](OCc2ccccc2)C(=O)Nc2ccc(C)cc2O)c(O)c1 |  |  | IC50 [4]: Not Active |
| CC(C)[C@H](NC(=O)[C@H](OCc1ccccc1)[C@H](O)[C@@H](O)[C@@H](OCc1ccccc1)C(=O)N[C@H](C(=O)OCc1ccccc1)C(C)C)C(=O)OCc1ccccc1 |  |  | IC50 [5]: Not Active |
| O=C(N[C@@H]1c2ccccc2C[C@@H]1O)[C@H](OCc1ccccc1)[C@H](O)[C@@H](O)[C@@H](OCc1ccccc1)C(=O)N[C@H]1c2ccccc2C[C@H]1O | 9.70 |  | EC50 (MT4): 0.06 µg/mL (≈ 0.0919 µM) |
| CC[C@@H](C)C(NC(=O)[C@H](OCc1ccccc1)[C@H](O)[C@@H](O)[C@@H](OCc1ccccc1)C(=O)NC(C(=O)NC)[C@@H](C)CC)C(=O)NC (stereo partly drawn) | 9.05 |  | EC50 (MT4): 1 µg/mL (≈ 1.56 µM) |
| CNC(=O)[C@H](CCSC)NC(=O)[C@H](OCc1ccccc1)[C@H](O)[C@@H](O)[C@@H](OCc1ccccc1)C(=O)N[C@@H](CCSC)C(=O)NC | 6.18 |  |  |
| COC(=O)[C@H](CC(C)C)NC(=O)[C@H](OCc1ccccc1)[C@H](O)[C@@H](O)[C@@H](OCc1ccccc1)C(=O)N[C@@H](CC(C)C)C(=O)OC |  | Not Active |  |
| O=C(NCc1ccncc1)[C@H](OCc1ccccc1)[C@H](O)[C@@H](O)[C@@H](OCc1ccccc1)C(=O)NCc1ccncc1 |  | Not Active |  |
| O=C(NCc1c(F)cccc1Cl)[C@H](OCc1ccccc1)[C@H](O)[C@@H](O)[C@@H](OCc1ccccc1)C(=O)NCc1c(F)cccc1Cl | 5.70 |  |  |
| CNC(=O)C(NC(=O)[C@H](OCc1ccccc1)[C@H](O)[C@@H](O)[C@@H](OCc1ccccc1)C(=O)NC(C(=O)NC)[C@@H](C)O)[C@H](C)O (stereo partly drawn) | 6.30 | Not Active |  |
| CNC(=O)[C@@H](NC(=O)[C@H](OCc1ccccc1)[C@H](O)[C@@H](O)[C@@H](OCc1ccccc1)C(=O)N[C@H](C(=O)NC)c1ccccc1)c1ccccc1 |  | Not Active |  |
| CNC(=O)[C@@H](NC(=O)[C@H](OCc1ccccc1)[C@H](O)[C@@H](O)[C@@H](OCc1ccccc1)C(=O)N[C@H](C(=O)NC)C(C)C)C(C)C | 9.40 |  | EC50 (MT4): 0.9 µg/mL (≈ 1.46 µM) |
| O=C(NCCO)[C@H](OCc1ccccc1)[C@H](O)[C@@H](O)[C@@H](OCc1ccccc1)C(=O)NCCO |  | Not Active |  |
| O=C(NCc1cccnc1)[C@H](OCc1ccccc1)[C@H](O)[C@@H](O)[C@@H](OCc1ccccc1)C(=O)NCc1cccnc1 |  | Not Active |  |
| COC(=O)[C@@H](NC(=O)[C@H](OCc1ccccc1)[C@H](O)[C@@H](O)[C@@H](OCc1ccccc1)C(=O)N[C@H](C(=O)OC)C(C)C)C(C)C |  |  | pIC50 [6]: 5.30 |
| CC(C)c1nc(CN(C)C(=O)N[C@H](C(=O)N[C@@H](Cc2ccccc2)C[C@H](O)[C@H](Cc2ccccc2)NC(=O)OCc2cncs2)C(C)C)cs1 [RITONAVIR] |  |  | EC50 (MT4): 0.05 µg/mL (≈ 0.0694 µM) |
| O=C(NCc1cncs1)[C@H](OCc1ccccc1)[C@H](O)[C@@H](O)[C@@H](OCc1ccccc1)C(=O)NCc1cncs1 | 5.15 |  |  |
| O=C(NCc1ccccn1)[C@H](OCc1ccccc1)[C@H](O)[C@@H](O)[C@@H](OCc1ccccc1)C(=O)NCc1ccccn1 |  | Not Active |  |
| O=C(NC1c2ccccc2CC1O)[C@H](OCc1ccccc1)[C@H](O)[C@@H](O)[C@@H](OCc1ccccc1)C(=O)N[C@H]1c2ccccc2C[C@H]1O (single isomer, unassigned) |  | Not Active |  |
| CC(C)(C)NC(=O)[C@@H]1CN(Cc2cccnc2)CCN1C[C@@H](O)C[C@@H](Cc1ccccc1)C(=O)N[C@H]1c2ccccc2C[C@H]1O.O [INDINAVIR] |  |  | EC50 (MT4): 0.04 µg/mL |
| COC(=O)[C@H](Cc1ccccc1)NC(=O)[C@H](OCc1ccccc1)[C@H](O)[C@@H](O)[C@@H](OCc1ccccc1)C(=O)N[C@@H](Cc1ccccc1)C(=O)OC |  |  | IC50 [1]: Not Active |
| Cc1cc(O)ccc1NC(=O)[C@H](OCc1ccccc1)[C@H](O)[C@@H](O)[C@@H](OCc1ccccc1)C(=O)Nc1ccc(O)cc1C |  |  | IC50 [4]: Not Active |
| Cc1c(O)cccc1NC(=O)[C@H](OCc1ccccc1)[C@H](O)[C@@H](O)[C@@H](OCc1ccccc1)C(=O)Nc1cccc(O)c1C |  |  | IC50 [4]: Not Active |
| CC(C)[C@@H](CO)NC(=O)[C@H](OCc1ccccc1)[C@H](O)[C@@H](O)[C@@H](OCc1ccccc1)C(=O)N[C@H](CO)C(C)C |  |  | IC50 [7]: Not Active |
| CNC(=O)[C@H](Cc1ccccc1)NC(=O)[C@H](OCc1ccccc1)[C@H](O)[C@@H](O)[C@@H](OCc1ccccc1)C(=O)N[C@@H](Cc1ccccc1)C(=O)NC | 6.85 | Not Active |  |
